In general, pIC50 refers to −log10 of the IC50, conventionally taken in molar units.

Assay [1] concerns the target T1, ABHD12 (Mus musculus, UniProt Q99LR1).
T1 sequence (Q99LR1 1-398): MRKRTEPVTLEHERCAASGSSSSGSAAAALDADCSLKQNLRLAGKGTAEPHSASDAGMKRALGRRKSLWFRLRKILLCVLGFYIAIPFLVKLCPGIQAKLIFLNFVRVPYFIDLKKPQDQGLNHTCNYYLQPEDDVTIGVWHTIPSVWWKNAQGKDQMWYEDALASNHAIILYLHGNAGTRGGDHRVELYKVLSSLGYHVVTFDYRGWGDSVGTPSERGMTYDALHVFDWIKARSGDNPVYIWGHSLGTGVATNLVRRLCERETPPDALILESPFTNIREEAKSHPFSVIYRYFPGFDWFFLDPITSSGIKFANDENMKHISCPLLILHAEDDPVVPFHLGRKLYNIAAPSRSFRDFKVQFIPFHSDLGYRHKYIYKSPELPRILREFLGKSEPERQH
In words: Lyso-PS hydrolysis assay with membrane lysates of ABHD12-transfected cells. Type of assay: biochemical. Summed up:
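Membrane lysate of ABHD12-transfected cells in DPBS incubated with 17:1 lyso-PS (100 μM final) for 20 min at 37 °C. Quenched in 2:1 CHCl₃/MeOH with 15:0 FFA internal standard. Activity is the LC-MS 17:1 FFA/15:0 FFA peak-area ratio minus mock-transfected membrane activity. IC50 fitted as log(inhibitor) vs normalized response.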

Assay [2] concerns the target T1, ABHD12. In words: ABHD12-dependent lyso-PS lipase activity of mouse brain membrane proteome. Type of assay: biochemical.
The target of assay [3] is T2, mouse brain serine hydrolases (Mus musculus, UniProt Q9QXM0).
T2 sequence (Q9QXM0 1-425): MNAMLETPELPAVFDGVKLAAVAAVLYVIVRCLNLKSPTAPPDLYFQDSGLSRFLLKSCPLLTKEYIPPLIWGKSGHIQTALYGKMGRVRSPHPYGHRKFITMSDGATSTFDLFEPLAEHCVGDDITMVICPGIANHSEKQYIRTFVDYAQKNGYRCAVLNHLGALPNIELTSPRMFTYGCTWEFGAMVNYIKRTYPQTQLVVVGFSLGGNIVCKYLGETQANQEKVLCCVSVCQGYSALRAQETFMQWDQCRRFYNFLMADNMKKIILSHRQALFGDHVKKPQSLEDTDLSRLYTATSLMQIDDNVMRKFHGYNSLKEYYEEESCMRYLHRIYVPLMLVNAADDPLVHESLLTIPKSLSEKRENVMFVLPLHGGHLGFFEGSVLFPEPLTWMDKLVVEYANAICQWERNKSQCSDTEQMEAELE
Type of assay: biochemical. Conditions: MS-ABPP, mouse brain membrane proteome, 1 μM.

Assay [4] deals with mouse brain serine hydrolases. Type of assay: biochemical. Conditions: gel-based ABPP 0.1 or 2 μM; MS-based ABPP 1 μM.
For assay [5], the target named is T3, ABHD2 (Mus musculus, UniProt Q9QXM0).
T3 sequence (Q9QXM0 1-425): T2 sequence (Q9QXM0 1-425)
The assay can be described thus: Quantitative MS-ABPP of brain membrane proteome from treated mice: ABHD2. Type of assay: in vivo. Conditions: 30 mg/kg, i.p., 4 h. Summed up: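 Mice dosed i.p. with test compound (30 mg/kg) or vehicle and killed after 4 h (isoflurane, then cervical dislocation). Brain membrane serine hydrolase activities quantified by MS-based ABPP. Each protein's value is the mean of median peptide ratios (treated vs vehicle) ± SEM, from n = 4 or 3 independent samples per compound.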

The target of assay [6] is T4, mouse PLA2G6 (Mus musculus, UniProt P97819).
T4 sequence (P97819 1-807): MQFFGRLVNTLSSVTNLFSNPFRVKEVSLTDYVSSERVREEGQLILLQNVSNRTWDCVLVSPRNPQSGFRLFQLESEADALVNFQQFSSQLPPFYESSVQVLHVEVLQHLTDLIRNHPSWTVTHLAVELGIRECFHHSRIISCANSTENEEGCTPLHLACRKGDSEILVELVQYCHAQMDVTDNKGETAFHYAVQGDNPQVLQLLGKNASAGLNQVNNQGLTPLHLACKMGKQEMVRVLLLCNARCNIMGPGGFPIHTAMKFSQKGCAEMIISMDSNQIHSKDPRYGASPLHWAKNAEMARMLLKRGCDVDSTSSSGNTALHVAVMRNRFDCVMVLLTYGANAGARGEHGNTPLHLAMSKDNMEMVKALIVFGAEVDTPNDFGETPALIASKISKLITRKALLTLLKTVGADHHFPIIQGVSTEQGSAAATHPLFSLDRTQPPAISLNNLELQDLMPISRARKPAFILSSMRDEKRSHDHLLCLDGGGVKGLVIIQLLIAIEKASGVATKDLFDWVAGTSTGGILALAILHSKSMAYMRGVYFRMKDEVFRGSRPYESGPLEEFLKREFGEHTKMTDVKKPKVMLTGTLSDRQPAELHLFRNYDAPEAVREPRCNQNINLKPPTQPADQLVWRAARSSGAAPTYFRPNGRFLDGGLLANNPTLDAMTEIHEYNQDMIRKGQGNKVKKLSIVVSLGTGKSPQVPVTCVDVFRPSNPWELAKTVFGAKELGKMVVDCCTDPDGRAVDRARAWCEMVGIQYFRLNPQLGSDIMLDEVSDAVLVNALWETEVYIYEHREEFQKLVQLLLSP
The assay can be described thus: Competitive gel ABPP. The conditions noted are these: membrane lysate 1 mg/mL of transfected HEK293T cells, FP-Rh. Type of assay: biochemical. Summed up:
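HEK293T cells transiently transfected with mouse PLA2G6 cDNA (pCMV-SPORT6); membrane lysate (1 mg/mL) prepared. Lysate pre-exposed to test compound, then labelled with FP-Rh (1 μM final, 45 min, 37 °C). Gel band intensity compared with a control-treated sample.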

The subject of assay [7] is LCMV clone 13. Conditions: mouse, in vivo.

pIC50: −log10 of the molar value.

`FC(F)(F)Oc1ccc(Oc2ccnc(N3CCC(NC(=S)Nc4cccnc4)CC3)c2Cl)c(Cl)c1` [DO264, N-3-pyridyl-N’-(1-[3-chloro-4-{2-chloro-4-(trifluoromethoxy)phenoxy}pyridine-2-yl]piperidin-4-yl)thiourea]: in assay [1] (30-45 min or no preincubation, ABHD12-transfected HEK293T lysate 0.2 mg/mL), the “time dependence of ABHD12 inhibition” value is “did not show time-dependent inhibition”. Moreover, in assay [1] (ABHD12-transfected HEK293T lysates, preincubated 20 min, diluted five-fold), the “ABHD12 activity after dilution of inhibitor-treated lysates” value was “recovery of ABHD12 activity”. Also, the pIC50 in assay [2] was 8.55. In assay [3], the “inhibition of mouse ABHD2 in vitro” value is given as “did not inhibit”. Further, the “selectivity for ABHD12 over other mouse brain serine hydrolases” value in assay [4] is on record as “excellent selectivity”. In addition, the “reduction in ABHD2 activity in treated mice” value in assay [5] is 40-50%. For the same compound, in assay [6], the “inhibition of recombinantly expressed PLA2G6” value is given as “nor did the compound inhibit”. In assay [7], the “pathological response to Cl13 infection, in comparison to (S)-DO271” value was “heightened pathology”; the “pro-inflammatory chemokines in BALF compared to control group” value is given as “increases”; the “total protein in bronchoalveolar lavage fluid (BALF) compared to control group” value is “increases”. Further, the “fraction of treated ABHD12(−/−) mice that died prior to sacrifice at day 10” value in assay [7] (ip, 30 mg/kg) is recorded as 30-40%.

For the origin of these results see paper PMC6263940 (Nature chemical biology, 2018).
